Laboratory results as given in BindingDB's records for doi:10.1021/jm4005048 (Northwestern University, 2013).

Biological target: Voltage-dependent L-type calcium channel subunit alpha-1C (Oryctolagus cuniculus, UniProt P15381)
Assay: Antagonist activity at rabbit CaV1.2alpha1C transfected in HEK293 cells by FLIPR assay
In short: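 HEK293 cells stably transfected with rabbit CaV1.2α1C cDNA, plated at 4 × 10⁴ cells/well and cultured 4 days in DMEM with 10% FBS. Calcium influx is read on a FLIPR Tetra with a Fluo-8 no-wash calcium dye.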

Voltage-dependent L-type calcium channel subunit alpha-1C, sequence (P15381 whole entry): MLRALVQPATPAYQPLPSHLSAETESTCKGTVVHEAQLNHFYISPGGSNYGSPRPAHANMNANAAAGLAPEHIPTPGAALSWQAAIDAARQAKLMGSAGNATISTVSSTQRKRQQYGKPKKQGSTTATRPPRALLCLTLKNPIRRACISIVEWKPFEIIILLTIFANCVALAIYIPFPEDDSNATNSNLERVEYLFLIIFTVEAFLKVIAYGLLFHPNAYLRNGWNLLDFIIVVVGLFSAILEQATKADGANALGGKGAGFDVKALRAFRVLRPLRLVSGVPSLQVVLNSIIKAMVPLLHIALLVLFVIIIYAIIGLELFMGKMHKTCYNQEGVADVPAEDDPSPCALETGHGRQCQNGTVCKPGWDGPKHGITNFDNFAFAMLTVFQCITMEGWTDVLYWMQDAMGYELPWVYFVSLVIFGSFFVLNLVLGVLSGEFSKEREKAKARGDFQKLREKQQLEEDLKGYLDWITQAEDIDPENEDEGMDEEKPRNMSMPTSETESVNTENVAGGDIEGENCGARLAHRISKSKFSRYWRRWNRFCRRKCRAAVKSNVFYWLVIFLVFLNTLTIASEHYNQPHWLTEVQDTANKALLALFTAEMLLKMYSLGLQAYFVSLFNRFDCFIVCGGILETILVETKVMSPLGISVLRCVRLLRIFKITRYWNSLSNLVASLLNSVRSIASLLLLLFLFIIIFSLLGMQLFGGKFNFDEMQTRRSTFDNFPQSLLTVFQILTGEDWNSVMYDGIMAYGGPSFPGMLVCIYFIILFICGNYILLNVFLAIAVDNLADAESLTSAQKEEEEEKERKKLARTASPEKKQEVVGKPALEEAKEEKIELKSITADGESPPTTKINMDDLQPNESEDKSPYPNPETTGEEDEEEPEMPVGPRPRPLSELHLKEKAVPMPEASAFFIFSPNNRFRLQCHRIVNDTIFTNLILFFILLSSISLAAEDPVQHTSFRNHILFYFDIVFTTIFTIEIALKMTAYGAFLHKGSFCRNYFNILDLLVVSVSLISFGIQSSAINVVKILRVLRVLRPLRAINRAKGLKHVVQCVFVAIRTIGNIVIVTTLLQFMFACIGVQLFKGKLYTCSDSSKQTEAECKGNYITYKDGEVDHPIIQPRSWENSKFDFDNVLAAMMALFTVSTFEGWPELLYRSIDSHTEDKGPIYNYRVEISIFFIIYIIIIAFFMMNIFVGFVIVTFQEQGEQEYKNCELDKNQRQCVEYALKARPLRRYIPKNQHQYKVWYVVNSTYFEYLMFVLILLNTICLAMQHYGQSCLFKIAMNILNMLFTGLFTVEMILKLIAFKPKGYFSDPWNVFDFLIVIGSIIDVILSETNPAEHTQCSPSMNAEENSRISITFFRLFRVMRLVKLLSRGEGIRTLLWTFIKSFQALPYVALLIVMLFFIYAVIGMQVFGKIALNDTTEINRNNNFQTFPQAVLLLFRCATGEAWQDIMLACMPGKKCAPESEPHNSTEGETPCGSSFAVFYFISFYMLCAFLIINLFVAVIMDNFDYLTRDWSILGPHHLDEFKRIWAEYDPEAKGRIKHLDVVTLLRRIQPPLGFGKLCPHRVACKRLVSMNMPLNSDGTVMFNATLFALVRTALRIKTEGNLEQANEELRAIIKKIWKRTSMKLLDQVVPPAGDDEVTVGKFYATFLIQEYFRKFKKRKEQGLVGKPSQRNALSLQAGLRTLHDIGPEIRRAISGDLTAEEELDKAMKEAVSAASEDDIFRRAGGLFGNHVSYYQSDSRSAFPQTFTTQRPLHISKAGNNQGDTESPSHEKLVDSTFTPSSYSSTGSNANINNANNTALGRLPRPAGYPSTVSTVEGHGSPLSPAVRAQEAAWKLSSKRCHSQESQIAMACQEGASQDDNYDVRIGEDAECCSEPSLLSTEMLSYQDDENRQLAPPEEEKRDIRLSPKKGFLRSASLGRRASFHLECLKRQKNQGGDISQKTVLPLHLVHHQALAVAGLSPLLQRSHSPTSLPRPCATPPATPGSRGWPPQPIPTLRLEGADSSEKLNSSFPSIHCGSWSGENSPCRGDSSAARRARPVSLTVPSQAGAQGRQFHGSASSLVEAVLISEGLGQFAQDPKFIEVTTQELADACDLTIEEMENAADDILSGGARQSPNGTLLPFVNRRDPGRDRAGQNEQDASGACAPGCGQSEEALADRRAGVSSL

Row | Compound | IC50 [µM]
1 | O=c1cc(O)n(CCc2cccc(C(F)(F)F)c2)c(=O)n1[C@H]1C[C@H]2CC[C@@H]1C2 | > 100
2 | O=c1cc(O)n(CCc2cccc(Cl)c2)c(=O)n1C1CCCC1 | > 100
3 | CC(Cn1c(O)cc(=O)n(C2CC3CCC2C3)c1=O)c1cccc(Cl)c1 (stereo not given) | 5.1
4 | O=c1cc(O)n(CCc2cccc(Cl)c2)c(=O)n1[C@H]1CCC[C@@H]1O | > 100
5 | C[C@H]1[C@H](n2c(=O)cc(O)n(CCc3cccc(Cl)c3)c2=O)C[C@@H]2C[C@H]1C2(C)C | > 100
6 | O=c1cc(O)n(CCC(c2ccccc2)c2ccccc2)c(=O)n1C1CCCC1 | 4.7
7 | O=c1cc(O)n(CCc2ccc(Cl)cc2)c(=O)n1[C@H]1C[C@H]2CC[C@@H]1C2 | 100
8 | C[C@@H]1[C@@H](n2c(=O)cc(O)n(CCc3cccc(Cl)c3)c2=O)C[C@H]2C[C@@H]1C2(C)C | > 100
9 | C[C@@H]1CCC[C@@H]1n1c(=O)cc(O)n(CCc2ccc(Cl)cc2)c1=O | 5.1
10 | C[C@H](C1CCCCC1)n1c(=O)cc(O)n(CCc2ccc(Cl)cc2)c1=O | > 100
11 | C[C@@H](C1CCCCC1)n1c(=O)cc(O)n(CCc2ccc(Cl)cc2)c1=O | > 100
12 | O=c1cc(O)n(CCc2ccc(Cl)cc2)c(=O)n1C[C@H]1CCCO1 | > 100
13 | CC1(C)CCC[C@H]1n1c(=O)cc(O)n(CCc2cccc(Cl)c2)c1=O | 4.7
14 | O=c1cc(O)n(CCc2cccc(Cl)c2)c(=O)n1[C@H]1C[C@H]2CC[C@@H]1C2 | > 100
15 | O=C(O)[C@H]1CC[C@@H](n2c(=O)cc(O)n(CCc3cccc(Cl)c3)c2=O)C1 | > 100
16 | C[C@H](C1CCCCC1)n1c(=O)cc(O)n(CCc2cccc(Cl)c2)c1=O | > 100
17 | C[C@@H](C1CCCCC1)n1c(=O)cc(O)n(CCc2cccc(Cl)c2)c1=O | > 100
18 | CC(C)(Cn1c(O)cc(=O)n(C2CCCC2)c1=O)c1cccc(Cl)c1 | 12.6
19 | COC(=O)[C@H](Cc1ccccc1)n1c(O)cc(=O)n(C2CCCC2)c1=O | > 100
20 | CC1(C)[C@@H]2CC[C@H](Cn3c(=O)cc(O)n(CCc4ccc(Cl)cc4)c3=O)[C@H]1C2 | > 100
21 | O=c1cc(O)n(CC2(c3ccc(Cl)cc3)CC2)c(=O)n1C1CCCC1 | > 100
22 | O=c1cc(O)n(-c2cccc(C(F)(F)F)c2)c(=O)n1C1CCCC1 | > 100
23 | C[C@H]1[C@H](n2c(=O)cc(O)n(CCc3ccc(Cl)cc3)c2=O)C[C@@H]2C[C@H]1C2(C)C | > 100
24 | C[C@H](c1cccc2ccccc12)n1c(O)cc(=O)n(CCc2cccc(Cl)c2)c1=O | 10
25 | CC1(C)[C@@H]2CC[C@@]1(C)[C@@H](n1c(=O)cc(O)n(CCc3ccc(Cl)cc3)c1=O)C2 | > 100
26 | CC1(C)[C@@H]2CC[C@@]1(C)[C@@H](n1c(=O)cc(O)n(CCc3cccc(Cl)c3)c1=O)C2 | > 100
27 | C[C@H]1CCC[C@H]1n1c(=O)cc(O)n(CCc2ccc(Cl)cc2)c1=O | 10
28 | CCOC(=O)[C@@H]1CCC[C@@H]1n1c(=O)cc(O)n(CCc2cccc(Cl)c2)c1=O | 12.6
29 | O=c1cc(O)n(CCc2cccc(Cl)c2)c(=O)n1[C@@H]1C[C@@H]2CC[C@H]1C2 | > 100
30 | O=c1cc(O)n(CCc2cccc(C(F)(F)F)c2)c(=O)n1[C@@H]1C[C@@H]2CC[C@H]1C2 | 100
